The list is not random: actives were taken first. Their share in the collection is about 12%.
Diaphorase inh – diaphorase inhibitors and chemical oxidizers, primary screen, counter-screen for diaphorase-coupled primary assays, biochemical, uHTS, resorufin fluorescence; diaphorase resazurin-to-resorufin fluorescence, NADH, 16 min; bacterial (C. kluyveri) enzyme, not human; inhibition, % at 20 µM; hit rate 0.69% among 190,000; AID 1217, 2008;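 active = primary screen inhibition at 20 µM above a set limit, cut at about 50% in these data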
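Assay system: diaphorase enzyme from Clostridium kluyveri. Quantity: enzyme working solution with 0.14 U/mL diaphorase. Schedule: reaction incubation of 16 min at room temperature. Technique: resorufin fluorescence, excitation 544 nm, emission 590 nm. Controls: No-NADH positive control and DMSO neutral control.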
Diaph act CS – compounds boosting diaphorase resazurin reduction – biochemical, uHTS, resorufin fluorescence, counter-screen for diaphorase-coupled primary assays, primary screen; hit rate 0.005% among 190,000; Diaphorase/resazurin coupled assay, 16 min; stronger effect = higher value; 1 = vehicle wells, 0 = NADH-free wells; activation factor at 20 µM;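 active = diaphorase activity raised at least twofold by the compound at 20 µM; inactive = activation factor below 2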
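Material: Clostridium kluyveri diaphorase, purified enzyme; Quantity: enzyme 0.07 U/mL final; Medium: HEPES pH 7.4 buffer with MgCl2 and Tween 20; Dosing: single compound dose of 20 µM, 1% DMSO final; Schedule: 16 min reaction at room temperature; Measured by: red resorufin fluorescence at 544/590 nm excitation/emission.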
WT yeast gro inh – growth inhibition of WT strain, primary screen, mitochondrial fusion inhibitor project, WT and mutant strains, chemical genetic; mitochondrial fusion phenotypic screen; inhibition, % at 10 µM; hit rate 2.1% among 190,000; in the data active = inhibition above about 58%; tested in S. cerevisiae
ROMK primary – ROMK potassium channel modulators, primary screen, cell-based, thallium flux, MLSMR library; ATP-sensitive inward rectifier potassium channel 1 (Homo sapiens), P48048; Tet-inducible ROMK, thallium flux fluorescence; actives lie on both sides; B-score at 10 µM; AID 1918, 2009; hit rate 2% among 130,000;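 active = signal ratio slope over the read window, or its plate-corrected B-score, at least 3 SD from the plate mean, either direction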;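 note: B-score of the F/F0 ratio slope over 7 to 12 s after thallium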
Target sequence (P48048 whole entry, looked up): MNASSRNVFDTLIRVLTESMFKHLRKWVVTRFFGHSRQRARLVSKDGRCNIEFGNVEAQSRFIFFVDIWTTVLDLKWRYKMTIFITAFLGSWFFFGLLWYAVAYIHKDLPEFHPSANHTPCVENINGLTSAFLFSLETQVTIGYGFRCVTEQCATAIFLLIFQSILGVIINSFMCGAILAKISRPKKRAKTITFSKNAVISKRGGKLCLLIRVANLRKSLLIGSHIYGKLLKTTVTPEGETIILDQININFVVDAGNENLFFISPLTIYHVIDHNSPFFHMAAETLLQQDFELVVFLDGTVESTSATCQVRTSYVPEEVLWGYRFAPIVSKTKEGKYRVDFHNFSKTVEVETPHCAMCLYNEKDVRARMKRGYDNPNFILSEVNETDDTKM
KCC2 mod – KCC2 cotransporter modulators, thallium flux, primary screen, cell-based, HEK293 KCC2, FluoZin-2 fluorescence, MLSMR. Solute carrier family 12 member 5 (Homo sapiens), Q9H2X9. KCC2 cells, thallium flux FluoZin-2 fluorescence. B-score of Tl+ flux slope (higher = more flux/activation; lower = inhibition) at 10 µM. hit rate 2.2% among 190,000. AID 1456, 2008;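 active = thallium flux slope and its plate-corrected score both differing from the plate sample mean at a set confidence after two filtering rounds, in either direction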;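 note: slope of fluorescence scaled to starting intensity during 10 to 20 s after thallium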
L major viab – Leishmania major promastigote growth inhibition, primary screen. Leishmania major promastigotes, resazurin fluorescence viability. inhibition, % at 10 µM. hit rate 9% among 200,000; in the data active = inhibition above about 50%;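 note: promastigotes grown with compound for 44 hours at 28 °C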
A number is an active result; 0 = inactive; - = no result shown.

SMILES | Diaphorase inh | Diaph act CS | WT yeast gro inh | ROMK primary | KCC2 mod | L major viab
CCCCCCn1c(N)c(C(=O)NCCN2CCOCC2)c2nc3ccccc3nc21 | 0 | 0 | 86 | - | - | 0
O=C(/C=C/c1ccc2c(c1)OCO2)c1c(O)n(CCc2ccccc2)c(=O)[nH]c1=O | - | - | - | 0 | 0 | -
O=C(O)c1cccc2c1NC(C(=O)O)C1CC(Sc3ccccc3[N+](=O)[O-])C(Cl)C21 (stereo unspecified) | 93 | 0 | 0 | 0 | 0 | 0
COc1ccc(CCNC(=O)c2c(N)n(CCN3CCOCC3)c3nc4ccccc4nc23)cc1OC | 51 | 0 | 0 | - | 0 | 100
CCN1CCN(Cc2ccc(OC(F)(F)F)cc2)CC1 | 0 | 0 | 0 | - | 0 | 89
CCCCOc1ccc(CCN)cc1Cl | 0 | 0 | 0 | - | 0 | 89
CC(C)OC(=O)c1c(N)n(CC2CCCO2)c2nc3ccccc3nc12 (stereo unspecified) | 0 | 0 | 0 | - | 0 | 52
Clc1ccc(OCC#CCN2CCOCC2)cc1 | 0 | 0 | 0 | - | 0 | 0
COc1cccc(C(=O)C2CCCN(Cc3ccc4nsnc4c3)C2)c1 (stereo unspecified) | 0 | 0 | 0 | 0 | 0 | 87
Oc1ccc(/C=N/NP(=S)(c2ccccc2)c2ccccc2)cc1O | 58 | 0 | 0 | 0 | 0 | 0
O=c1[nH]c(=S)n(CCC2=CCCCC2)c(O)c1C=NC1CCN(Cc2ccccc2)CC1 | 0 | 0 | 78 | - | 0 | 0
O=C(CNC(=O)c1ccccc1Cl)Nc1ccc(Br)cc1C(=O)c1ccccc1 | 0 | 0 | 0 | 0 | 0 | 0
CCOC(=O)c1c(N)n(Cc2ccco2)c2nc3ccccc3nc12 | 0 | 0 | 0 | - | - | 0
FCCN(CCF)c1cccc(Cl)c1 | - | - | - | 0 | 0 | -
O=C(c1ccc(C(F)(F)F)cc1)C1CCCN(Cc2ccc(CO)o2)C1 (stereo unspecified) | 0 | 0 | 0 | 0 | - | 88
Cc1nn(Cc2ccccc2)c(C)c1C=C1C(=O)NC(=O)NC1=O | 0 | 0 | 0 | - | 0 | 58
O=C1NC(=O)C(=Cc2cc([N+](=O)[O-])ccc2N2CCCCC2)C(=O)N1 | 0 | 0 | 0 | 0 | 0 | 97
CCC(=NCCc1c[nH]c2ccccc12)c1c(O)n(C)c(=O)n(C)c1=O | 0 | 0 | 0 | - | 0 | 0
CCOP(=O)(Cc1cc(C(=O)CC)c(C)o1)OCC | - | - | - | - | 0 | -
O=c1c2ccccc2nc(N2CCCC2)n1-c1ccc(Cl)cc1 | 0 | 0 | 0 | 0 | - | 0
FC(F)(F)c1cccc(-n2nnnc2C2(N3CCOCC3)CCCCC2)c1 | 0 | 0 | 0 | - | 0 | 84
Cc1cc(C)[n+](C2C3CC4CC(C3)CC2C4)o1 (stereo unspecified) | 0 | 0 | 0 | 0 | 0 | 0
O=C(c1ccc(C(F)(F)F)cc1)C1CCCN(Cc2ccncc2)C1 (stereo unspecified) | 0 | 0 | 0 | 0 | 0 | 89
COc1cccc(C(=O)C2CCCN(Cc3cccc(C)n3)C2)c1 (stereo unspecified) | 0 | 0 | - | 0 | 0 | 0
CCCCCn1c(=O)c(C(=O)Nc2nc3ccccc3[nH]2)c(O)c2ccccc21 | - | - | - | - | 0 | -
SMILES | Diaphorase inh | Diaph act CS | WT yeast gro inh | ROMK primary | KCC2 mod | L major viab
Cc1cc(/C=C2/C(=O)NC(=O)N(c3ccc(Br)cc3)C2=O)c(C)n1C | - | - | - | - | 0 | -
Cc1ccc(-n2c(O)c(C=NCCC3=CCCCC3)c(=O)[nH]c2=O)cc1 | 0 | 0 | 0 | 0 | 0 | 0
CCCc1nc2ccc(Br)cc2c(=O)n1-c1ccc([N+](=O)[O-])c(C(F)(F)F)c1 | 0 | 0 | 0 | 0 | 0 | 0
Nc1c(C(=O)OC2CCCCC2)c2nc3ccccc3nc2n1CC1CCCO1 (stereo unspecified) | 0 | 0 | 0 | - | 0 | 81
COCC(C)OC(=O)c1c(N)n(Cc2ccco2)c2nc3ccccc3nc12 (stereo unspecified) | 0 | 0 | 0 | 0 | 0 | 95
Cc1c(C(c2ccc(Cl)cc2Cl)c2c(O)c3ccccc3oc2=O)c(=O)n(-c2ccccc2)n1C (stereo unspecified) | 0 | 0 | 75 | 0 | 0 | 0

Screening data as filed in PubChem.
